Consider one compound from ChEMBL document CHEMBL4627381, “Licochalcone A Selectively Resensitizes ABCG2-Overexpressing Multidrug-Resistant Cancer Cells to Chemotherapeutic Drugs” (J Nat Prod, 2020).

Structures are written as SMILES.

The test system of data set [1] is S1-M1-80. Put plainly: Induction of apoptosis in human S1-M1-80 cells harboring ABCG2 (unknown origin) assessed as viable cells at 10 uM incubated for 48 hrs by annexin V/propidium iodide staining based flow cytometry (reference value: 93.9%). The class given is functional. The note with it: S1-M1-80, 48 h, read-out: Activity. In general terms: A flow cytometer gives signals particle by particle.

For data set [2], the system named is HEK293. Kind of data set: Effect on mitoxantrone-induced cytotoxicity against HEK293 cells assessed as fold change in mitoxantrone IC50 at 0.5 uM after 72 hrs by CCK8 assay relative to mitoxantrone IC50. It is filed as cell-based. The note with it: human, hek293, 72 h. The procedure, abridged: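 Reversal assay in parental pcDNA-HEK293 and transfected HEK293 lines (ABCB1 for colchicine, ABCC1 for etoposide, ABCG2 for mitoxantrone/topotecan). Substrate drug series was given with or without nontoxic modulator (0.5, 1.0, 2.0 or 3.0 μM) for 72 h, with a CCK-8 read-out. Fold-reversal is substrate IC50 without modulator divided by IC50 with modulator. Three independent experiments.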

In data set [3] the target is T1, Broad substrate specificity ATP-binding cassette transporter ABCG2 (Homo sapiens, UniProt Q9UNQ0).
T1 sequence (Q9UNQ0 whole entry): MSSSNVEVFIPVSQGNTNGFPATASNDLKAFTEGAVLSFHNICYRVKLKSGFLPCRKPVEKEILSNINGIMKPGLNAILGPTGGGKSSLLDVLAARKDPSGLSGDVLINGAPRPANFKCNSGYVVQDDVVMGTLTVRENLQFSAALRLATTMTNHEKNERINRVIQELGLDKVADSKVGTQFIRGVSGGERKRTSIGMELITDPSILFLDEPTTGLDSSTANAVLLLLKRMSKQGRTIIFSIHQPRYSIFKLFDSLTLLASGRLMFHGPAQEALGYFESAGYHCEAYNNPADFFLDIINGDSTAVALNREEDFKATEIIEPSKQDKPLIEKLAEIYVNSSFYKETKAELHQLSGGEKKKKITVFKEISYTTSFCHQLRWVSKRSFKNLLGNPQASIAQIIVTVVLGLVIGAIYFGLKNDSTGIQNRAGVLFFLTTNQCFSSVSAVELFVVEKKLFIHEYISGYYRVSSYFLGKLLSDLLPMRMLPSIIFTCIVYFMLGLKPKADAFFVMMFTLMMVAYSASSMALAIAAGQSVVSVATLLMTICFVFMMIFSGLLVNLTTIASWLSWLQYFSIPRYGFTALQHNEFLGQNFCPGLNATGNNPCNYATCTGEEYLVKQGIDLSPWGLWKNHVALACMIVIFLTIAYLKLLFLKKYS
Put plainly: Reversal of ABCG2 (unknown origin)-mediated multidrug resistance in human H460-MX20 cells assessed as fold change in topotecan IC50 at 1 uM after 72 hrs by MTT assay relative to topotecan IC50. The class given is cell-based. The procedure, abridged: (§1)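 Cells held drug-free 7 days, seeded at 5000 per well for 24 h, then exposed 72 h to mitoxantrone or topotecan dilutions with DMSO (≤0.5%), LCA 0.5–3.0 μM, or Ko143 1.0 μM. Viability was read by MTT. IC50 came from fitted dose-response curves of three independent experiments. Fold-reversal = IC50 without modulator divided by IC50 with modulator.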
Background: Tetrazolium assays rely on reduction of a dye to a coloured formazan, in cell work by metabolically active cells.

Data set [4] concerns HEK293. Kind of data set: Induction of pheophorbide A accumulation in HEK293 cells at 20 uM incubated for 1 hr by FACScan flow cytometry. It is filed as cell-based. Particulars: human, hek293, 1 h; call rule not given here. The essentials:
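Cells held drug-free 7 days. 3 × 10^5 cells were suspended in IMDM with 5% FCS and loaded with pheophorbide A (ex 395/em 670 nm) for 1 h, with or without LCA (20 μM for single-concentration accumulation) or Ko143 3 μM as reference. Read immediately by flow cytometry. Efflux inhibition was run over a concentration range; mean ± SD of three experiments.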

The test system of data set [5] is S1-M1-80. Kind of data set: Induction of apoptosis in human S1-M1-80 cells harboring ABCG2 (unknown origin) assessed as late apoptotic cells at 10 uM incubated for 48 hrs by annexin V/propidium iodide staining based flow cytometry (reference value: 2.9%). It is filed as functional.
For data set [6], the target named is T1, Broad substrate specificity ATP-binding cassette transporter ABCG2. Put plainly: Reversal of ABCG2 (unknown origin)-mediated multidrug resistance in human S1-M1-80 cells assessed as fold-change in mitoxantrone IC50 at 0.5 uM after 72 hrs by MTT assay relative to mitoxantrone IC50. It is filed as cell-based. The note with it: s1-m1-80, 72 h. The procedure, abridged: as §1

For data set [7], the target named is ATP-dependent translocase ABCB1 (Homo sapiens, UniProt P08183). Put plainly: Reversal of human ABCB1-mediated multidrug resistance in HEK293/MDR19 cells assessed as fold change in colchicine IC50 at 0.5 uM after 72 hrs by CCK8 relative to colchicine IC50. The class given is cell-based. The procedure, abridged: (§2)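 Cells were seeded at 5000/well for 24 h, then given colchicine, etoposide, mitoxantrone or topotecan ± non-toxic modulator (0.5–3.0 μM) for 72 h, with DMSO up to 0.5%. IC50 came from fitted curves (mean ± SD, three experiments). Fold-reversal = IC50 without modulator ÷ IC50 with modulator.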
Chain of ATP-dependent translocase ABCB1 (P08183 whole entry): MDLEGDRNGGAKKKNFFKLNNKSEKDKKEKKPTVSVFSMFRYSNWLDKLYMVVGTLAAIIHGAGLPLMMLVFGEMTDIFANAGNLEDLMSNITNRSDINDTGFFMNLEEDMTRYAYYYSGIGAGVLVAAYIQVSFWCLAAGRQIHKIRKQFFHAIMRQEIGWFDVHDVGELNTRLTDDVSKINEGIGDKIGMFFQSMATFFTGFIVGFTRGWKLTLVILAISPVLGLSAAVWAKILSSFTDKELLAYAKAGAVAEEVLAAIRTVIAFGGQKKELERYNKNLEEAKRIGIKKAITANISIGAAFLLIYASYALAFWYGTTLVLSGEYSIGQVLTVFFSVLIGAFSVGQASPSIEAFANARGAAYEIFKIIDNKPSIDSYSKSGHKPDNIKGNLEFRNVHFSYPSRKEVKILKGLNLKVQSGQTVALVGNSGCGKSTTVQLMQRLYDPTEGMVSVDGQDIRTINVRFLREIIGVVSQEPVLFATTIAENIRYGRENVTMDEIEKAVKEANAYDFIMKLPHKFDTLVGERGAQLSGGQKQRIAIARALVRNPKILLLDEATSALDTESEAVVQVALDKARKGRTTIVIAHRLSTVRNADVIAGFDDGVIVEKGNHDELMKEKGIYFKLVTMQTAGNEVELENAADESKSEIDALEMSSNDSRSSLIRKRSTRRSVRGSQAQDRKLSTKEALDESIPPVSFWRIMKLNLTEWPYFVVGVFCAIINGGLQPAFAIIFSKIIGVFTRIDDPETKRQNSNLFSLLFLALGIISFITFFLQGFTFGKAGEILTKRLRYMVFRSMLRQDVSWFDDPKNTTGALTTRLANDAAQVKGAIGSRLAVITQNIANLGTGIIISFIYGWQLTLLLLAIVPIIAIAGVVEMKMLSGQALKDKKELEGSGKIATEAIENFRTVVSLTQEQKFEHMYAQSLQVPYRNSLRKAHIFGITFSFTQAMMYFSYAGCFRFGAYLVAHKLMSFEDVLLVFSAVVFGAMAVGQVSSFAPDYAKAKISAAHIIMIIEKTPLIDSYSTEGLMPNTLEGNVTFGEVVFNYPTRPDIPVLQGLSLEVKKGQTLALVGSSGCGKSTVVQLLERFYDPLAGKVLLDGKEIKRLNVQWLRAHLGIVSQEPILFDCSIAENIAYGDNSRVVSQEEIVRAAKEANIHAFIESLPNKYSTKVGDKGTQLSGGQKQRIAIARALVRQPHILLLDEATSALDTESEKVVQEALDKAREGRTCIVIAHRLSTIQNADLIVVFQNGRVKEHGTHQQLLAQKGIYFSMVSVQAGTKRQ

Data set [8] concerns LS180. Kind of data set: Upregulation of ABCB1 mRNA expression in human LS180 cells at 1 uM by […] relative to control. The class given is functional. (In general: Immunoblotting shows a protein as a band on a membrane.)
Data set [9] has as its system S1. Put plainly: Induction of apoptosis in human S1 cells assessed as necrotic cells at 10 uM incubated for 48 hrs in presence of topotecan by annexin V/propidium iodide staining based flow cytometry (reference value: 0.2%). The class given is functional. The essentials:
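S1 cells were exposed for 48 h to DMSO, 10 μM compound, 5 μM topotecan, or 5 μM topotecan plus 10 μM compound. They were then stained with 1.25 μg/mL annexin V–FITC and 0.1 mg/mL PI for 15 min at room temperature. 10000 cells per sample were analysed by flow cytometry; three independent experiments.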

Data set [10] addresses Multidrug resistance-associated protein 1 (Homo sapiens, UniProt P33527). Put plainly: Reversal of human ABCC1-mediated multidrug resistance in HEK293/MRP1 cells assessed as fold-change in etoposide IC50 at 3 uM after 72 hrs by CCK8 relative to etoposide IC50. It is filed as cell-based. The essentials: as §2
Data set [11] relates to S1. Put plainly: Induction of apoptosis in human S1 cells assessed as viable cells at 10 uM incubated for 48 hrs in presence of topotecan by annexin V/propidium iodide staining based flow cytometry (reference value: 94.1%). It is filed as functional. Particulars: S1, 48 h, read-out: Activity.
Data set [12] concerns LS180. Put plainly: Upregulation of ABCG2 mRNA expression in human LS180 cells at 1 uM by […] relative to control. The class given is functional.
The target of data set [13] is T1, Broad substrate specificity ATP-binding cassette transporter ABCG2. Put plainly: Reversal of ABCG2 (unknown origin)-mediated multidrug resistance in human S1-M1-80 cells assessed as fold-change in mitoxantrone IC50 at 1 uM after 72 hrs by MTT assay relative to mitoxantrone IC50. The class given is cell-based. The note with it: s1-m1-80, 72 h. The procedure, abridged: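 MTT readout in S1-M1-80 colon cancer cells (mitoxantrone-selected, held in 80 μM mitoxantrone, then drug-free 7 days before assay). Cells were seeded at 5000/well for 24 h, then given increasing mitoxantrone or topotecan with DMSO or non-toxic modulator for 72 h at 37 °C. IC50 came from fitted dose-response curves (at least three independent experiments). Fold-reversal = IC50 without modulator ÷ IC50 with modulator.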

The subject of data set [14] is S1. Kind of data set: Effect on topotecan-induced cytotoxicity against human S1 cells assessed as fold change in topotecan IC50 at 1 uM after 72 hrs by MTT assay relative to topotecan IC50. It is filed as functional. The essentials: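 Parental S1 colon and H460 lung cancer cells were exposed for 72 h to a mitoxantrone or topotecan concentration series, with or without modulator at 0.5–3.0 μM, and read by MTT. Fold-reversal is IC50 without modulator divided by IC50 with modulator, taken from dose-response curves of three independent experiments.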

Chain of Multidrug resistance-associated protein 1 (P33527 whole entry): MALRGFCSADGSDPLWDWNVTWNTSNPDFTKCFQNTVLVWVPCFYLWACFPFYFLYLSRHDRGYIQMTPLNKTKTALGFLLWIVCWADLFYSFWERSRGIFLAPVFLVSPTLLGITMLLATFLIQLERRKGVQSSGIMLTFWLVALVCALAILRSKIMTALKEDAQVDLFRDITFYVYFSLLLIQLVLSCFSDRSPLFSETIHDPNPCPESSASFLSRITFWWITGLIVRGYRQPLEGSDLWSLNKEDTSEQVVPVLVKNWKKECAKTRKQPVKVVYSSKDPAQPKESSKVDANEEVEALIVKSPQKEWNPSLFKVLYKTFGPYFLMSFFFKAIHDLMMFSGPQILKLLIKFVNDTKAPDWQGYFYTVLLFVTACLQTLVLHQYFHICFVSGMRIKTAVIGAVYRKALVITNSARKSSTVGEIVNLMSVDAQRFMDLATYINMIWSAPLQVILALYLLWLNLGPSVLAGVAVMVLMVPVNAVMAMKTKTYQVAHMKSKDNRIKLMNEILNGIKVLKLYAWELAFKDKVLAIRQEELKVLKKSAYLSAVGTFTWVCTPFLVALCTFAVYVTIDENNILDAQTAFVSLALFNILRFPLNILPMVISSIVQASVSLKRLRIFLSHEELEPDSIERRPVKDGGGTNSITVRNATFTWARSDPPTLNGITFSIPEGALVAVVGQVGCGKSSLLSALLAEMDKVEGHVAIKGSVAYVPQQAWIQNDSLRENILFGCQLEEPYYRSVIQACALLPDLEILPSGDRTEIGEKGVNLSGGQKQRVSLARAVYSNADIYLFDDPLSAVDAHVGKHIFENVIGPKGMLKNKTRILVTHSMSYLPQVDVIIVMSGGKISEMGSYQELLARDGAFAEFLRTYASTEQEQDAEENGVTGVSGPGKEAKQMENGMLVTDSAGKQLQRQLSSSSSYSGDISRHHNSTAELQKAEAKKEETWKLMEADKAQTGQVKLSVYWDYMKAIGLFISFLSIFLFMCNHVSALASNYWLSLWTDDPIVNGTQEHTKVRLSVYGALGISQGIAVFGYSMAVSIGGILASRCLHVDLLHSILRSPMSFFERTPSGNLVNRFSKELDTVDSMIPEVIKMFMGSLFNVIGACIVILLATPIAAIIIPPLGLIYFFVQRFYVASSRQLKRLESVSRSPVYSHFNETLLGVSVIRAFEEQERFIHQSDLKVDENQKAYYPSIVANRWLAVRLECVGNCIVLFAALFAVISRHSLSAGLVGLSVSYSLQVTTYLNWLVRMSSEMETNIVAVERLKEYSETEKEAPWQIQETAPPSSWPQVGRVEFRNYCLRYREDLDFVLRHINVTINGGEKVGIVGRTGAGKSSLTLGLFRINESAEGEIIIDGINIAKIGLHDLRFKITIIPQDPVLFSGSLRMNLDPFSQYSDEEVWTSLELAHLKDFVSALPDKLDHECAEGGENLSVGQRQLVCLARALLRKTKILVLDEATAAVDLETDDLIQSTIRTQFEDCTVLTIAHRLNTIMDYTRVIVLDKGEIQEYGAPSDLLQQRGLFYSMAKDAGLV

`C=CC(C)(C)c1cc(/C=C/C(=O)c2ccc(O)cc2)c(OC)cc1O` [LICOAGROCHACONE A]: the viability at 10 µM in the data set on S1-M1-80 [1] worked out at 94.4%; with S1 [11], 44.1%. Besides, the “fold change (FC)” value with HEK293 [2] is 0.9; in [3], 9.2; in [6], 1.9; in data set [7], 1; with LS180 [8], 2 - 6; in [10], 1.1. The “fold change (FC)” value is given as 2 - 6 in the data set on LS180 [12], 10.8 in [13] and 0.8 with S1 [14]. For the same compound, the values for the Activity entry in the data set on HEK293 [4], with S1-M1-80 [5] and in the data set with S1 [9] were “Non-Toxic”, 2.9% and 3%, respectively.
